Values joined by “and” are separate entries in the source; they are usually repeats but may differ in a detail not shown here. Identical values can stand only once. One block for each compound: values may come before it.
Tests used:
A549 lung cancer cells = experiment: In vitro antitumor MTT assay, A549; assay type: cell-based, human; settings: for IC50: Homo sapiens, A549, 24 h, read-out: IC50 A549; for selectivity index to A549: WISH versus A549
Procedure, shortened: (§1)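 ATCC cell lines grown in RPMI-1640 with 10% FBS, penicillin/streptomycin, at 37 °C and 5% CO2. Seeded at 1.0×10^4 cells/well for 48 h, then treated 24 h with a range of test compound concentrations. MTT (5 mg/mL solution) added for 4 h; formazan dissolved in DMSO and read at 570 nm. IC50 from percent viability; mean ± S.D. of three separate experiments.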

HepG-2 hepatoma cells = experiment: In vitro antitumor MTT assay, HepG-2; assay type: cell-based, human; settings: for selectivity index to HepG-2: WISH versus HepG-2; for IC50: read-out: IC50 HepG-2, MTT, 24 h treatment, mean of three experiments
Procedure, shortened: as §1

[1] = test system: Caco-2 colon cancer cells; experiment: In vitro antitumor MTT assay, Caco-2; assay type: cell-based, human; settings: Homo sapiens, Caco-2, 24 h, read-out: IC50 Caco-2
Procedure, shortened: as §1

[2] = In vitro antitumor MTT assay, Caco-2; assay type: cell-based, human; settings: human, Caco-2
Procedure, shortened: as §1

WISH normal cell line = experiment: Cytotoxic effect against normal cell line; assay type: cell-based; settings: read-out: IC50 WISH
VEGFR-2 kinase = VEGFR-2 kinase (Homo sapiens, UniProt P35968); experiment: biochemical; settings: VEGFR-2, IC50, VEGFR-2 Kinase Assay Kit (BPS-Bioscience), luminescence
VEGFR-2 kinase, sequence (P35968 20-1356): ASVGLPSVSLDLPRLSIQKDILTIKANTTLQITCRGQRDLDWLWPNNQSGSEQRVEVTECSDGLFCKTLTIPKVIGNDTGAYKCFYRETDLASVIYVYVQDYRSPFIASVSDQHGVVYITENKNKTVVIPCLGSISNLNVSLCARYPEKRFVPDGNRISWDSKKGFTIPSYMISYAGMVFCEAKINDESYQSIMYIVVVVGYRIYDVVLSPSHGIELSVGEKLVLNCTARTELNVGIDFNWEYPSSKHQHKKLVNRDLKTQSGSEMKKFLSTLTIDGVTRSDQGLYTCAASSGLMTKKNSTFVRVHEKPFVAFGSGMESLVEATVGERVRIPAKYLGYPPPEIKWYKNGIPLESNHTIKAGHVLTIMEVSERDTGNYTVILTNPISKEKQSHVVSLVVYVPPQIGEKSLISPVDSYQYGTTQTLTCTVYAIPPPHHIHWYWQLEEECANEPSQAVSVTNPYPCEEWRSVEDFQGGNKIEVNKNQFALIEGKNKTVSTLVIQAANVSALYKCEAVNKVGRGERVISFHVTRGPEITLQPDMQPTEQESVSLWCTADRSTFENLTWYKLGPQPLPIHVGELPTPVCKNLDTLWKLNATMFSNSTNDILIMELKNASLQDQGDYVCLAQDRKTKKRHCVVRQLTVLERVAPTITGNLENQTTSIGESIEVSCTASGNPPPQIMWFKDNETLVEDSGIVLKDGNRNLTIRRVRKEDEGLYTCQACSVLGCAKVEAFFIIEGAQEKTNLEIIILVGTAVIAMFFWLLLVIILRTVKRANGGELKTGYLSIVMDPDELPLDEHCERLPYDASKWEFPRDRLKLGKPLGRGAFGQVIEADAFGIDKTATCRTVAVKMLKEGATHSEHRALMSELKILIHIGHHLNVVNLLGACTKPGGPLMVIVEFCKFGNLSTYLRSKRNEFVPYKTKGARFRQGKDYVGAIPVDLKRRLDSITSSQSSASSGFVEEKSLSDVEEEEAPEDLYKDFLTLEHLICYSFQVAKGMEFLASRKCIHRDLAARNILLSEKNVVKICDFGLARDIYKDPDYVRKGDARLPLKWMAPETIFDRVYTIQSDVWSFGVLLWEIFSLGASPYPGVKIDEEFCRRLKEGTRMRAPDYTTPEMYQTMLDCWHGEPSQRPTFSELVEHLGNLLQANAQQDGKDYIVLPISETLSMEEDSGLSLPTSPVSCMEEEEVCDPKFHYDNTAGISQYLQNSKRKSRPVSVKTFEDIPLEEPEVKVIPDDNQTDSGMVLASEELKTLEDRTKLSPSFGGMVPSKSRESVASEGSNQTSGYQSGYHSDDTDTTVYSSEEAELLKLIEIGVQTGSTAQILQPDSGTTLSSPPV

MDA breast cancer cells = experiment: In vitro antitumor MTT assay, MDA; assay type: cell-based, human; settings: for IC50: Homo sapiens, 24 h, read-out: IC50 MDA; for selectivity index to MDA: WISH versus MDA
Procedure, shortened: as §1

BAX = experiment: Western blot analysis, BAX; assay type: cell-based, human; settings: HepG-2, 9.52 µM, 48 h
Procedure, shortened: (§2)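 HepG-2 treated 48 h with 9.52 µM test compound or DMSO control. Lysed at pH 7.4 (Tris, EDTA, EGTA, NaCl, NP-40, Triton X-100, protease/phosphatase inhibitors), freeze-thawed at −80 °C, sonicated and centrifuged. 30 µg protein run on SDS-PAGE and blotted to PVDF. Primary antibody 1:1000 overnight at 4 °C; HRP secondary 1:2000. ECL detection; bands normalized to β-actin, control set to 1; mean ± SEM, n=3.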

HepG-2 cells [3] = experiment: Cell cycle analysis; assay type: cell-based, human; settings: HepG-2, 9.52 µM, 48 h
p53 = experiment: Western blot analysis, p53; assay type: cell-based, human; settings: 48 h
Procedure, shortened: as §2

Bcl-2 = experiment: Western blot analysis, Bcl-2; assay type: cell-based, human; settings: HepG-2, 9.52 µM, 48 h
Procedure, shortened: as §2

caspase-3 = experiment: Western blot analysis, caspase-3; assay type: cell-based, human; settings: HepG-2, 9.52 µM, 48 h
Procedure, shortened: as §2

BAX/Bcl-2 ratio = experiment: Western blot analysis, BAX/Bcl-2 ratio; assay type: cell-based, human; settings: HepG-2, 9.52 µM, 48 h
Procedure, shortened: as §2

HepG-2 cells [4] = experiment: Annexin V-FITC/PI apoptosis assay; assay type: cell-based, human
Procedure, shortened: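 HepG-2 cells seeded and incubated 24 h, then exposed to test compound at 9.52 µM. Harvested cells washed 3× in PBS, […] double-stained with Annexin V-FITC/propidium iodide for 20 min in the dark. Early/late apoptotic and necrotic fractions measured by flow cytometry. Mean ± SEM of 3 experiments; unpaired t-test versus untreated control.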

IC50 (A549 lung cancer cells): 9.57 µM
IC50 [1]: 9.42 µM
IC50 (MDA breast cancer cells): 11.3 µM
Compound: O=C(CN1CCN(c2nc3ccccc3nc2Cl)CC1)Nc1ccc(Cl)cc1 [Compound 10c, N-(4-chlorophenyl)-2-(4-(3-chloroquinoxalin-2-yl)piperazin-1-yl)acetamide]
IC50 (WISH normal cell line): 48 µM

IC50 (A549 lung cancer cells): 11.2 µM
IC50 [1]: 13.2 µM
IC50 (VEGFR-2 kinase): 0.258 ± 0.023 µM
IC50 (MDA breast cancer cells): 17.9 µM
Compound: O=C(CN1CCN(c2nc3ccccc3[nH]c2=O)CC1)Nc1ccccc1 [Compound 13a, 2-(4-(3-oxo-3,4-dihydroquinoxalin-2-yl)piperazin-1-yl)-N-phenylacetamide]
IC50 (WISH normal cell line): 106 µM

IC50 (A549 lung cancer cells): 9.03 µM
IC50 [1]: 14.2 µM
IC50 (MDA breast cancer cells): 14.4 µM
Compound: O=C(CN1CCN(c2nc3ccccc3nc2Cl)CC1)Nc1ccccc1 [Compound 10a, 2-(4-(3-chloroquinoxalin-2-yl)piperazin-1-yl)-N-phenylacetamide]
IC50 (WISH normal cell line): 30.5 µM

IC50 (A549 lung cancer cells): 8.36 µM
IC50 [1]: 15.9 µM
IC50 (VEGFR-2 kinase): 0.332 ± 0.028 µM
IC50 (MDA breast cancer cells): 10.5 µM
Compound: O=C(CN1CCN(c2nc3ccccc3nc2Cl)CC1)Nc1ccc([N+](=O)[O-])cc1 [Compound 10g, 2-(4-(3-chloroquinoxalin-2-yl)piperazin-1-yl)-N-(4-nitrophenyl)acetamide]
IC50 (WISH normal cell line): 85 µM

IC50 (A549 lung cancer cells): 11 µM
IC50 (HepG-2 hepatoma cells): 8.83 µM
IC50 [1]: 10.5 µM
IC50 (VEGFR-2 kinase): 0.471 ± 0.034 µM
IC50 (MDA breast cancer cells): 14.7 µM
Compound: COc1ccc(NC(=O)CN2CCN(c3nc4ccccc4[nH]c3=O)CC2)cc1 [Compound 13b, N-(4-methoxyphenyl)-2-(4-(3-oxo-3,4-dihydroquinoxalin-2-yl)piperazin-1-yl)acetamide]
selectivity index to A549 (A549 lung cancer cells): 9.94
selectivity index to HepG-2 (HepG-2 hepatoma cells): 12.35
selectivity ratio at 24 h [2]: 10.4
IC50 (WISH normal cell line): 109 µM
selectivity index to MDA (MDA breast cancer cells): 7.40

IC50 (A549 lung cancer cells): 14.1 µM
IC50 [1]: 9.25 µM
IC50 (MDA breast cancer cells): 10.8 µM
Compound: CNC(=O)c1cc(Oc2ccc(NC(=O)Nc3ccc(Cl)c(C(F)(F)F)c3)cc2)ccn1 [Sorafenib, reference compound]

IC50 (A549 lung cancer cells): 6.48 µM
IC50 [1]: 14.6 µM
IC50 (MDA breast cancer cells): 11.6 µM
Compound: COc1ccc(NC(=O)CN2CCN(c3nc4ccccc4nc3Cl)CC2)cc1 [Compound 10b, 2-(4-(3-chloroquinoxalin-2-yl)piperazin-1-yl)-N-(4-methoxyphenyl)acetamide]
IC50 (WISH normal cell line): 45.7 µM

IC50 (A549 lung cancer cells): 10.5 µM
IC50 [1]: 19.4 µM
IC50 (MDA breast cancer cells): 24.6 µM
Compound: O=C(CN1CCN(c2nc3ccccc3[nH]c2=O)CC1)Nc1ccc([N+](=O)[O-])cc1 [Compound 13g, N-(4-nitrophenyl)-2-(4-(3-oxo-3,4-dihydroquinoxalin-2-yl)piperazin-1-yl)acetamide]
IC50 (WISH normal cell line): 38.6 µM

IC50 (A549 lung cancer cells): 11.3 µM
IC50 (HepG-2 hepatoma cells): 8.4 µM
IC50 [1]: 9.01 µM
IC50 (VEGFR-2 kinase): 0.465 ± 0.046 µM
IC50 (MDA breast cancer cells): 16.4 µM
Compound: CC(=O)c1ccc(NC(=O)CN2CCN(c3nc4ccccc4[nH]c3=O)CC2)cc1 [Compound 13f, N-(4-acetylphenyl)-2-(4-(3-oxo-3,4-dihydroquinoxalin-2-yl)piperazin-1-yl)acetamide]
IC50 (WISH normal cell line): 54.8 µM

Second part, the compound before the results:

Compound: Cc1ccc(NC(=O)CN2CCN(c3nc4ccccc4nc3Cl)CC2)cc1 [Compound 10e, 2-(4-(3-chloroquinoxalin-2-yl)piperazin-1-yl)-N-(p-tolyl)acetamide]
IC50 (A549 lung cancer cells): 11.6 µM
selectivity index to A549 (A549 lung cancer cells): 9.18
selectivity index to HepG-2 (HepG-2 hepatoma cells): 13.17
IC50 [1]: 16.3 µM
selectivity ratio at 24 h [2]: 6.51
IC50 (WISH normal cell line): 106 µM
IC50 (VEGFR-2 kinase): 0.241 ± 0.021 µM
IC50 (MDA breast cancer cells): 14.3 µM
selectivity index to MDA (MDA breast cancer cells): 7.43

Compound: O=C(CN1CCN(c2nc3ccccc3nc2Cl)CC1)NCc1ccccc1 [Compound 11, N-benzyl-2-(4-(3-chloroquinoxalin-2-yl)piperazin-1-yl)acetamide]
IC50 (A549 lung cancer cells): 10.6 µM
selectivity index to A549 (A549 lung cancer cells): 12.18
BAX protein expression level compared to control (BAX; in words): double increase
Protein Level (Normalized to β-Actin) BAX (BAX; control set to 1, mean ± SEM): 2.16 ± 0.22
cell accumulation in the G2/M phase (HepG-2 cells [3]; control 15.16%): 25.22%
cell accumulation rate at S phase (HepG-2 cells [3]; control 20.14%): 46.10%
cell accumulation percentage in phase G1 (HepG-2 cells [3]; control 63.18%): 27.37%
selectivity index to HepG-2 (HepG-2 hepatoma cells): 13.57
increase in P53 expression compared to control (p53; HepG-2, 9.52 µM (IC50 value)): 3 fold
Protein Level (Normalized to β-Actin) P53 (p53; HepG-2, 9.52 µM, control set to 1, mean ± SEM): 3.07 ± 0.24
IC50 [1]: 12.5 µM
selectivity ratio at 24 h [2]: 10.4
Bcl-2 expression level compared to control (Bcl-2; in words): decreased to half
Protein Level (Normalized to β-Actin) Bcl-2 (Bcl-2; control set to 1, mean ± SEM): 0.50 ± 0.03
IC50 (WISH normal cell line): 129 µM
IC50 (VEGFR-2 kinase): 0.19 µM and 0.192 µM
increase in caspase-3 level compared to untreated cells (caspase-3): 2.3 fold
Protein Level (Normalized to β-Actin) Caspases-3 (caspase-3; control set to 1, mean ± SEM): 2.32 ± 0.11
IC50 (MDA breast cancer cells): 11.5 µM
selectivity index to MDA (MDA breast cancer cells): 11.22
increase in BAX/Bcl-2 ratio compared to control (BAX/Bcl-2 ratio): 4 fold
Protein Level (Normalized to β-Actin) BAX/Bcl-2 Ratio (BAX/Bcl-2 ratio; control set to 1, mean ± SEM): 4.25 ± 0.47
increase of early apoptosis rate compared to control (HepG-2 cells [4]; HepG-2, 9.52 µM): about 9 fold
increase of late apoptosis compared to control (HepG-2 cells [4]; HepG-2, 9.52 µM): 3 fold
Necrosis (HepG-2 cells [4]; HepG-2, 9.52 µM, 48 h, control 0.11, mean ± SEM): 0.17 ± 0.01
Apoptosis, Late (HepG-2 cells [4]; HepG-2, 9.52 µM, 48 h, control 0.13, mean ± SEM): 0.38 ± 0.09
Apoptosis, Early (HepG-2 cells [4]; HepG-2, 9.52 µM, 48 h, control 4.75, mean ± SEM): 43.60% and 43.60 ± 4.16 %
effect on HepG-2 necrosis (HepG-2 cells [4]; HepG-2, 9.52 µM, in words): weak effect
viability at 9.52 µM (HepG-2 cells [4]; Homo sapiens, HepG2, 48 h, read-out: Viable cells): 56 ± 4.19%

Compound: O=C(CN1CCN(c2nc3ccccc3[nH]c2=O)CC1)Nc1ccc(Cl)cc1 [Compound 13c, N-(4-chlorophenyl)-2-(4-(3-oxo-3,4-dihydroquinoxalin-2-yl)piperazin-1-yl)acetamide]
IC50 (A549 lung cancer cells): 12.8 µM
IC50 [1]: 9.05 µM
IC50 (WISH normal cell line): 42.1 µM
IC50 (MDA breast cancer cells): 12.1 µM

Compound: CC(=O)c1ccc(NC(=O)CN2CCN(c3nc4ccccc4nc3Cl)CC2)cc1 [Compound 10f, N-(4-acetylphenyl)-2-(4-(3-chloroquinoxalin-2-yl)piperazin-1-yl)acetamide]
IC50 (A549 lung cancer cells): 10.3 µM
IC50 [1]: 28.4 µM
IC50 (WISH normal cell line): 65.5 µM
IC50 (MDA breast cancer cells): 16.1 µM

Compound: O=C(CN1CCN(c2nc3ccccc3[nH]c2=O)CC1)Nc1ccc(F)cc1 [Compound 13d, N-(4-fluorophenyl)-2-(4-(3-oxo-3,4-dihydroquinoxalin-2-yl)piperazin-1-yl)acetamide]
IC50 (A549 lung cancer cells): 13.4 µM
IC50 (HepG-2 hepatoma cells): 8.35 µM
IC50 [1]: 13 µM
IC50 (WISH normal cell line): 60.5 µM
IC50 (VEGFR-2 kinase): 0.602 ± 0.048 µM
IC50 (MDA breast cancer cells): 14.4 µM

Compound: Cc1ccc(NC(=O)CN2CCN(c3nc4ccccc4[nH]c3=O)CC2)cc1 [Compound 13e, 2-(4-(3-oxo-3,4-dihydroquinoxalin-2-yl)piperazin-1-yl)-N-(p-tolyl)acetamide]
IC50 (A549 lung cancer cells): 12.6 µM
IC50 [1]: 14.3 µM
IC50 (WISH normal cell line): 39.6 µM
IC50 (MDA breast cancer cells): 18.5 µM

Compound: O=C(CN1CCN(c2nc3ccccc3[nH]c2=O)CC1)NCc1ccccc1 [Compound 14, N-benzyl-2-(4-(3-oxo-3,4-dihydroquinoxalin-2-yl)piperazin-1-yl)acetamide]
IC50 (A549 lung cancer cells): 14.7 µM
IC50 [1]: 16.6 µM
IC50 (WISH normal cell line): 35.7 µM
IC50 (MDA breast cancer cells): 20 µM

Compound: O=C(CN1CCN(c2nc3ccccc3nc2Cl)CC1)Nc1ccc(F)cc1 [Compound 10d, 2-(4-(3-chloroquinoxalin-2-yl)piperazin-1-yl)-N-(4-fluorophenyl)acetamide]
IC50 (A549 lung cancer cells): 10.9 µM
IC50 [1]: 32.8 µM
IC50 (WISH normal cell line): 82.2 µM
IC50 (MDA breast cancer cells): 16.6 µM

Reference: article PMC8904266 (Drug Design, Development and Therapy, 2022)
